Test results: ChEMBL document CHEMBL1773020, “Discovery of fused bicyclic agonists of the orphan G-protein coupled receptor GPR119 with in vivo activity in rodent models of glucose control” (Bioorg Med Chem Lett, 2011)

Key:
[1] = molecular target: T1, Glucose-dependent insulinotropic receptor (Rattus norvegicus, UniProt Q7TQN8); experiment: Agonist activity at rat GPR119 by melanophore assay; format: functional
T1 sequence (Q7TQN8 whole entry): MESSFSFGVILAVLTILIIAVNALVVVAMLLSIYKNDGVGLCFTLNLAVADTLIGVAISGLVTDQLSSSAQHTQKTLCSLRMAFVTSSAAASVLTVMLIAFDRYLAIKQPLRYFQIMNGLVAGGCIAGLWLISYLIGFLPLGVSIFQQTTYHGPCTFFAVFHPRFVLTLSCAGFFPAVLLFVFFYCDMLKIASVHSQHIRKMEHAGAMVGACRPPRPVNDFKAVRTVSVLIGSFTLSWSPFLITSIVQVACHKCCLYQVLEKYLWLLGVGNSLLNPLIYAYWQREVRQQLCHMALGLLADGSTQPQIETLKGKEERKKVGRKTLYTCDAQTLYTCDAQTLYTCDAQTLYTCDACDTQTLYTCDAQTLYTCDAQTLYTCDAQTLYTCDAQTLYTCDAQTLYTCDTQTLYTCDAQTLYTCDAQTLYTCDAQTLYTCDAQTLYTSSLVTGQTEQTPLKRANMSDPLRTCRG
Procedure, shortened: (§1)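 Agonist EC50 measured in melanophores transfected with the human or rat GPR119 receptor sequence. Values are means of multiple determinations (n).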

[2] = molecular target: T2, Glucose-dependent insulinotropic receptor (Homo sapiens) (UniProt Q8TDV5); experiment: Agonist activity at human GPR119 by melanophore assay relative to AR231453; format: functional
T2 sequence (whole entry): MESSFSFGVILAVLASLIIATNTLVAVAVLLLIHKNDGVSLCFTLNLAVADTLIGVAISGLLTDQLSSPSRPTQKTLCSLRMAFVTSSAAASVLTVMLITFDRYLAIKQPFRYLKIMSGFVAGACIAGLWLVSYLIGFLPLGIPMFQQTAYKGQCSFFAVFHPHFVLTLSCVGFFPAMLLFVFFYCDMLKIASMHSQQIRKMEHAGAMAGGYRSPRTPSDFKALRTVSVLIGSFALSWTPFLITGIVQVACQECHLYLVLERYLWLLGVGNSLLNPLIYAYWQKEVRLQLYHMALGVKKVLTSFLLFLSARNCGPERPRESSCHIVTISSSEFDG
Procedure, shortened: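 Melanophores transfected with human GPR119. Apparent Emax is the curve height normalized to the positive control AR231453, which is defined as a full agonist (100% efficacy).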

[3] = molecular target: T3, Glucose-dependent insulinotropic receptor (Homo sapiens, UniProt Q8TDV5); experiment: Agonist activity at human GPR119 by melanophore assay; format: functional; procedure, shortened: as §1
T3 sequence (Q8TDV5 whole entry): T2 sequence (whole entry)

[4] = molecular target: T4, Glucose-dependent insulinotropic receptor (Rattus norvegicus) (UniProt Q7TQN8); experiment: Selectivity ratio of EC50 for rat GPR119 to EC50 for human GPR119
T4 sequence (whole entry): T1 sequence (Q7TQN8 whole entry)

Structure (SMILES) | EC50 [1] [nM] | Emax [2] [%] | EC50 [3] [nM] | Ratio EC50 [4]
CC(C)(C)OC(=O)N1CCC(Sc2ncnc3c2cnn3-c2ccc(S(C)(=O)=O)cc2F)CC1 | 7.3 | 98 | 0.5 | 14.6
Cc1nn(-c2ccc(S(C)(=O)=O)cc2)c2ncnc(OC3CCN(C(=O)OC(C)(C)C)CC3)c12 | 42 | 103 | 15 | 3
CC(C)(C)OC(=O)N1CCC(Nc2ncnc3c2cnn3-c2ccc(S(C)(=O)=O)cc2)CC1 | > 10000 | 101 | 250 | > 40
CC(C)(C)OC(=O)N1CCC(CNc2ncnc3c2cnn3-c2ccc(S(C)(=O)=O)cc2)CC1 | – | 87 | 265 | –
CC(C)(C)OC(=O)N1CCC(Oc2ncnc3c2[nH]c(=O)n3-c2ccc(S(C)(=O)=O)cc2F)CC1 | – | 64 | 0.6 | –
CC(C)c1noc(C2CCN(c3ncnc4c3cnn4-c3ccc(S(C)(=O)=O)cc3)CC2)n1 | – | – | 42 | –
CC(C)(C)OC(=O)N1CCC(S(=O)(=O)c2ncnc3c2cnn3-c2ccc(S(C)(=O)=O)cc2)CC1 | > 10000 | – | > 10000 | –
CC(C)(C)OC(=O)N1CCC(Oc2ncnc3c2ncn3-c2ccc(S(C)(=O)=O)cc2)CC1 | – | 95 | 33.4 | –
CC(C)c1noc(C2CCN(c3ncnc(Nc4ccc(S(C)(=O)=O)cc4F)c3[N+](=O)[O-])CC2)n1 | – | – | 0.65 | –
CCN(CC1CCN(C(=O)OC(C)C)CC1)c1ncnc2c1cnn2-c1ccc(S(C)(=O)=O)cc1F | 264 | 82 | 3.4 | 77.6
CC(C)(C)OC(=O)N1CCC(Oc2ncnc3c(-c4ccc(S(C)(=O)=O)cc4)noc23)CC1 | 17 | 100 | 0.7 | 24.3
CC(C)(C)OC(=O)N1CCC([S+]([O-])c2ncnc3c2cnn3-c2ccc(S(C)(=O)=O)cc2)CC1 (stereo not drawn) | > 10000 | – | 2400 | –
CC(C)c1noc(C2CCN(c3ncnc(Nc4ccc(S(C)(=O)=O)cc4)c3[N+](=O)[O-])CC2)n1 | – | – | 5.1 | –
CC(C)(C)OC(=O)N1CCC(Cc2ncnc3c2cnn3-c2ccc(S(C)(=O)=O)cc2)CC1 | 120 | 91 | 7.3 | 16.4
CCN(CC1CCN(C(=O)OC(C)(C)C)CC1)c1ncnc2c1cnn2-c1ccc(S(C)(=O)=O)cc1 | – | 67 | 6.3 | –
CC(C)(C)OC(=O)N1CCC(Oc2ncnc3c2nnn3-c2ccc(S(C)(=O)=O)cc2)CC1 | 42 | 103 | 7.4 | 5.7
CC(C)OC(=O)N1CCC(Oc2ncnc3c(-c4ccc(S(C)(=O)=O)cc4)noc23)CC1 | 40 | 65 | 14 | 3
Cc1nc(OC2CCN(C(=O)OC(C)(C)C)CC2)c2c(C)nn(-c3ccc(S(C)(=O)=O)cc3)c2n1 | – | 90 | 116 | –
CC(C)(C)OC(=O)N1CCC(Cc2ncnc3c2cnn3-c2ccc(S(C)(=O)=O)cc2F)CC1 | 88 | 72 | 3.4 | 25.9

Next, values leading:

EC50 [1] [nM] | Emax [2] [%] | EC50 [3] [nM] | Ratio EC50 [4] | Structure (SMILES)
– | – | > 10000 | – | CN(C)CCOC(=O)N1CCC(Oc2ncnc3c2cnn3-c2ccc(S(C)(=O)=O)cc2)CC1
– | 83 | 3.5 | – | CC(C)OC(=O)N1CCC(Oc2ncnc3c2cnn3-c2ccc(S(C)(=O)=O)cc2)CC1
53 | 91 | 3.8 | 13.9 | CCOC(=O)N1CCC(Oc2ncnc3c2cnn3-c2ccc(S(C)(=O)=O)cc2)CC1
19.6 | 79 | 0.9 | 21.8 | CC(C)(C)OC(=O)N1CCC(Oc2ncnc3c2cnn3-c2ccc(S(C)(=O)=O)cc2F)CC1
– | 89 | 11.6 | – | CN(CC1CCN(C(=O)OC(C)(C)C)CC1)c1ncnc2c1cnn2-c1ccc(S(C)(=O)=O)cc1
– | 99 | 4.2 | – | CC(C)COC(=O)N1CCC(Oc2ncnc3c2cnn3-c2ccc(S(C)(=O)=O)cc2)CC1
21 | 80 | 14.6 | 1.4 | CS(=O)(=O)c1ccc(-n2ncc3c(OC4CCN(C(=O)OC5CCCC5)CC4)ncnc32)cc1
15.5 | 104 | 5.6 | 3 | CC(C)(C)OC(=O)N1CCC(Sc2ncnc3c2cnn3-c2ccc(S(C)(=O)=O)cc2)CC1
65 | 105 | 8.1 | 8 | CC(C)(C)COC(=O)N1CCC(Oc2ncnc3c2cnn3-c2ccc(S(C)(=O)=O)cc2)CC1
9.8 | 96 | 1.1 | 8.9 | CC(C)(C)OC(=O)N1CCC(Oc2ncnc3c2cnn3-c2ccc(S(C)(=O)=O)cc2)CC1
– | 71 | 435 | – | CS(=O)(=O)c1ccc(-n2ncc3c(OC4CCN(C(=O)OC5CCOC5)CC4)ncnc32)cc1 (stereo not drawn)
– | 79 | 7.5 | – | CCCCOC(=O)N1CCC(Oc2ncnc3c2cnn3-c2ccc(S(C)(=O)=O)cc2)CC1
